KCNK9 inh: inhibitors of human KCNK9 two-pore domain potassium channel. HEK293 KCNK9, FluxOR thallium flux fluorescence; stronger effect = lower value. AID 488922. B-score at 10 µM. 310,000 compounds, 1.2% hits. Q9NPC2;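 active = ratio B-score over 3 SD below the library mean, with starting fluorescence within 5 SD of its mean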;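 note: negative B-score means less thallium flux so channel inhibition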
KCNQ1 inh: human KCNQ1 channel inhibition; CHO-K1 KCNQ1, FluxOR thallium flux fluorescence; stronger effect = higher value; B-score at 10 µM; P51787; 310,000 compounds, 1.3% hits;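 active = compounds whose thallium flux B-score, printed positive for inhibition, exceeds three library SD while starting fluorescence stays within three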;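 note: channel opened by potassium depolarization with thallium stimulus after 20 min compound exposure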
Target sequence (P51787 whole entry, looked up): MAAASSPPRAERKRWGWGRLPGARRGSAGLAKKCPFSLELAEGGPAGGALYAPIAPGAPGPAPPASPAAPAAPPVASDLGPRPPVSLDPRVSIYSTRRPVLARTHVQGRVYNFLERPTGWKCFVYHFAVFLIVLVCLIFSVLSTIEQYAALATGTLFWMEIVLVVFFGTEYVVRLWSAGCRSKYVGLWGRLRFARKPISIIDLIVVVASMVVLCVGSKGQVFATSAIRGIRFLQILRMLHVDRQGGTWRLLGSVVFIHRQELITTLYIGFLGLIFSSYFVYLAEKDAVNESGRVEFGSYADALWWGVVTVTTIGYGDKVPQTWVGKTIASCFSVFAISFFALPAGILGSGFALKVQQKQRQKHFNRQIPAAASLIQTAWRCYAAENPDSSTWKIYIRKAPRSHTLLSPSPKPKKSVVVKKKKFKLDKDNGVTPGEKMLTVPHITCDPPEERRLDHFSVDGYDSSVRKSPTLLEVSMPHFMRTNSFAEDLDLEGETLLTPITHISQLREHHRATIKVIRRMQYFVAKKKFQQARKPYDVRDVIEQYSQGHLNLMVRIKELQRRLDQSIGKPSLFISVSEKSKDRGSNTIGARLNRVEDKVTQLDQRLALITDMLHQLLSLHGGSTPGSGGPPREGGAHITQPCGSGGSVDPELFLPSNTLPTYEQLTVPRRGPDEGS
hERG rescue: compounds protecting human hERG from proarrhythmic drug block; CHO-hERG, FluxOR thallium flux, dofetilide IC70 present; 310,000 compounds, 0.51% hits; Q12809; activation (rescue from dofetilide block), less the hit threshold, % at 10 µM; AID 1511;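 active = activation above the mean of controls blocked by dofetilide plus 5 SD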;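 note: thallium influx through hERG after potassium depolarization seen as dye fluorescence rise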
KCNQ1 act: potentiates or activates the human KCNQ1 potassium channel; CHO-K1 KCNQ1, thallium flux FluxOR fluorescence; stronger effect = higher value; 310,000 compounds, 0.35% hits; B-score at 10 µM; AID 2648;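 active = fluorescence ratio B-score, a plate-corrected score, at least three library SD, with initial intensity B-score within 5 SD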
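Assay system: CHO-K1 cells stably expressing KCNQ1; Medium: assay buffer with matched DMSO; Also added: K+/Tl+ depolarizing stimulus; Dosing: single dose; Timing: dye 90 min, compound 20 min, room temperature; Measured by: kinetic FluxOR thallium fluorescence, 10-s 1-Hz baseline, 110-s post-stimulus read; Read-out: peak-minus-minimum fluorescence over initial fluorescence, negative-control normalized, B-scored.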
Kir21 block: Kir2.1 (mouse) channel inhibition; B-score at 10 µM; HEK293-Kir2.1, FluxOR thallium flux fluorescence; stronger effect = lower value; P35561; 310,000 compounds, 0.85% hits;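 active = fluorescence ratio B-score at or below minus 3 SD of library scores, with starting-brightness B-score within 2 SD, cut at about -4.2 in these data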;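 note: channel flux triggered by added potassium and thallium sulfate stimulus; B-score of peak minus minimum fluorescence over baseline after thallium stimulus; more negative B-score means stronger Kir2.1 block with less thallium influx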
KCNK3 block: human KCNK3 channel inhibition, primary screen | O14649 | CHO-KCNK3 thallium flux, FluxOR fluorescence; stronger effect = lower value | B-score at 10 µM | 340,000 compounds, 0.84% hits | AID 602410;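 active = B-score under library mean minus 4 SD, starting fluorescence ratio at most library mean plus 5 SD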;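 note: more negative B-score means stronger inhibition of thallium flux through KCNK3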
Hits are given with their value; - = inactive; . = no result shown. Compounds with a hit are over-represented: about 3.7% of the library has one in this group of screens.

SMILES | KCNK9 inh | KCNQ1 inh | hERG rescue | KCNQ1 act | Kir21 block | KCNK3 block
CC(C)(C)c1ccc(OCCC(=O)OCC(=O)NC2CCCCC2)cc1 | - | - | - | - | - | -
Cc1cccc(-c2ccc3c(c2)C2CC3CCN2Cc2ccc3c(c2)OCO3)c1 (stereo unspecified) | . | . | . | . | . | -
Cc1ccccc1C(=O)c1ccc2c(c1)n(C)c(=O)n2C | - | - | - | - | - | -
CCCn1c(SCC(=O)N2CC(=O)Nc3ccccc32)nc2ccccc21 | - | - | - | - | -6.88 | -
CN(C)c1ccc(C(c2ccc(N(C)C)cc2)c2ccc([N+](=O)[O-])cc2)cc1 | -7.82 | - | - | - | - | -
Nc1c(C(=O)NCC2CCCO2)sc2nc3c(c(-c4ccco4)c12)CC/C3=C\c1ccco1 (stereo unspecified) | . | . | . | . | . | -12
N#CC1=C(N)C2=CCCC[C@H]2[C@H](c2cccc(F)c2)C1(C#N)C#N | - | - | - | - | -5.37 | -
CCc1ccc(C(O)(CNCc2ccccc2)c2ccccc2)cc1 (stereo unspecified) | - | - | - | - | -8.86 | -
Cn1c(C(=O)N2CCCC(C(=O)NCCN3CCOCC3)C2)cc2sccc21 (stereo unspecified) | - | - | 7.3 | - | - | -
COc1ccc(-c2nc(N)c(C#N)c(-c3cccnc3)c2C)cc1 | - | - | - | - | - | -
CCCc1cc(=O)[nH]c(SCC(=O)c2cc(C)n(C3CC3)c2C)n1 | - | - | - | - | -4.5 | -
COc1cc(C2Nc3ccccc3C(=O)N2c2ccccc2)c(Br)cc1OCC(=O)O (stereo unspecified) | - | - | - | - | - | -
Cc1ccc(C(C)NC(=O)c2cccs2)cc1 (stereo unspecified) | - | - | - | - | - | -
CC(C)n1c(CSCc2ccc(Cl)cc2Cl)n[nH]c1=S | - | - | - | - | -4.5 | -
CC(C)CN(CC(C)C)C(=O)Cc1coc2ccc3ccccc3c12 | - | - | - | - | -5.8 | -
CCN(CC)CC#CCC(O)(c1ccccc1)c1ccccc1 | - | - | - | - | - | -
O=C/C(=C\Nc1ccccn1)c1nc2ccccc2o1 | - | - | - | - | - | -
CC(=O)C1=C(C)NC(SCC(=O)Nc2nc3ccccc3s2)=C(C#N)C1c1ccc(Cl)cc1 (stereo unspecified) | - | 7 | - | - | - | -
COc1ccc(CCNC(=O)C2(C)CCC(=O)N2Cc2ccc(F)cc2Cl)cc1OC (stereo unspecified) | - | - | - | - | - | -
COc1cc(/C=N/NS(=O)(=O)c2ccc(C)c([N+](=O)[O-])c2)ccc1O | - | - | - | - | - | -
Cc1noc(C)c1S(=O)(=O)NCc1cccc(Cl)c1 | . | . | . | . | . | -11
CCOC(=O)[C@H]1[C@H]2COc3ccc(Br)cc3[C@@H]2N2C(=O)CN(Cc3ccc(F)cc3)C(=O)[C@@]12C | . | . | . | . | . | -
CC(NC(=O)NC12CC3CC(CC(C3)C1)C2)c1ccc2c(c1)OCO2 (stereo unspecified) | - | - | - | - | - | -
COc1ccc(S(=O)(=O)Nc2cc3c(C(C)=O)c(C)oc3c3ccccc23)cc1 | -7.3 | - | - | - | - | -
Cc1ccc(/C=N/Nc2ncc(Cl)cc2Cl)s1 | - | 7 | - | - | - | -
SMILES | KCNK9 inh | KCNQ1 inh | hERG rescue | KCNQ1 act | Kir21 block | KCNK3 block
CC1Cc2ccccc2N1S(=O)(=O)c1cccc(C(=O)NCCCn2ccnc2)c1 (stereo unspecified) | - | - | - | - | - | -
CSC1=C(C#N)C(CC(C)C)C2=C(CCCC2=O)N1 (stereo unspecified) | - | - | - | - | - | -
Cc1ccc(C(=O)Nc2nc(-c3ccccc3)c(-c3ccccc3)o2)cc1 | - | - | - | 40 | - | -
N/C(=N\OC(=O)Cc1ccccc1)c1cccnc1 | - | - | - | - | - | -
COc1ccc(-c2csc3ncnc(N4CCN(S(=O)(=O)c5ccc(Cl)s5)CC4)c23)cc1 | - | - | - | - | - | -
Cc1ccccc1OC(=O)n1c(=S)oc2cc(Cl)ccc21 | - | - | - | 10 | - | -
Nc1nnc(CSCc2ccc(Cl)cc2Cl)s1 | - | - | - | - | - | -
Cc1nc2sccn2c1-c1csc(NCc2ccccc2)n1 | - | 6 | - | - | - | -
Cc1cc(C)nc(N2CCN(C(=O)c3ccc(S(=O)(=O)N4CCCCCC4)cc3)CC2)n1 | - | - | - | - | - | -
Cc1cc(Oc2nc3c(C)cccn3c(=O)c2/C=C(\C#N)S(=O)(=O)c2ccc(Cl)cc2)ccc1Cl | - | - | - | - | - | -
Cc1ccc(CNC(=O)C2(S(=O)(=O)c3ccccc3)CC=CC2)cc1 | - | - | - | - | - | -
Cc1ccc2nc(/C(C#N)=C\c3ccc([N+](=O)[O-])o3)[nH]c2c1 | - | - | - | - | - | -
Cc1ccc(Nc2cc(C)nc3ccc(C)cc23)cc1 | - | - | - | - | -6.7 | -
CC1CCN(C(=S)NC(=O)c2ccc(C(C)(C)C)cc2)CC1 | - | - | 13.6 | 29 | - | -
Cc1ccc(O)c(NC(=S)NC(=O)Cc2ccc(Cl)cc2)c1 | - | - | - | 50 | - | -
O=C1S/C(=C\c2ccc(O)c([N+](=O)[O-])c2)C(=O)N1c1ccccc1Cl | - | 10 | - | - | - | -
Cc1cc(NC(=O)c2sccc2C)n(-c2nc3ccccc3[nH]2)n1 | -7 | - | - | - | - | -
Cc1ccn2c(NC(=O)C(C)(C)Oc3ccc(Cl)cc3)c(-c3cccs3)nc2c1 | -7.4 | - | - | - | - | -
COCc1cc(C)n(CC(=O)Nc2cc(C)cc(C)c2)c(=O)c1C#N | - | - | - | - | - | -
COc1ccc(-c2nc(-c3ccccc3)c(-c3cc([N+](=O)[O-])ccc3C)[nH]2)cc1O | -10 | 7 | - | - | - | -
CCOc1ccc(N(C)c2ccc(/C=C3/SC(=S)NC3=O)cc2)cc1 | - | - | - | - | - | -
COC(=O)C(CC(C)C)NC(=O)c1ccc([N+](=O)[O-])c(C)c1 (stereo unspecified) | - | - | 4.6 | - | - | -
COc1ccc(N2CC(NS(=O)(=O)c3cccs3)CC2=O)cc1 (stereo unspecified) | - | - | - | - | - | -
O=c1c2ccccc2c(C=NCCc2ccccc2)c(O)n1Cc1ccccc1 | - | 6 | - | - | - | -
CC1(c2ccc([N+](=O)[O-])cc2)CC(C)(C)N(C(=O)c2ccccc2)c2ccccc21 (stereo unspecified) | - | 6 | - | - | - | .
SMILES | KCNK9 inh | KCNQ1 inh | hERG rescue | KCNQ1 act | Kir21 block | KCNK3 block
COc1ccc(C(=O)NNC(=O)c2ccc(S(=O)(=O)N3CC(C)OC(C)C3)cc2)cc1 (stereo unspecified) | - | 7 | - | - | - | -
CCOC(=O)C1=C(O)C(=O)N(Cc2cccnc2)C1c1ccc(C)cc1 (stereo unspecified) | - | - | - | - | - | -
N#Cc1ccc(CSc2nnc(Cc3cccs3)n2Cc2ccco2)cc1 | - | - | - | - | -6.1 | -
Cc1cccc(NC(=S)NCC(C)CSc2ccc(Cl)cc2)c1 (stereo unspecified) | - | 9 | - | - | - | -
Cc1cc(C)n(-c2ccc(C(=O)NCc3ccc(F)cc3)cc2)n1 | - | - | - | - | -9.9 | -
Cc1sc2ncnc(SCC(=O)c3ccc(O)cc3O)c2c1C | - | - | - | 8 | - | -

Compound activity: PubChem, Johns Hopkins Ion Channel Center
